# Measurements of several laboratories.
# Matrix: plasma
SMILES,host,route,dose,notes,quantity,value
CC(C)=CCC[C@](C)(O[C@@H]1O[C@H](CO)[C@@H](O)[C@H](O)[C@H]1O)[C@H]1CC[C@]2(C)[C@@H]1[C@H](O)C[C@@H]1[C@@]3(C)CC[C@H](O)C(C)(C)[C@@H]3CC[C@]12C,mouse,intravenous,2 mg/kg,,clearance,0.46 L/h
CC[C@H](C)[C@@H]1NC(=O)[C@@H]2CCCN2C(=O)[C@H](CC(C)C)NC(=O)[C@H](CC(C)C)NC(=O)CNC(=O)[C@@H](NC(=O)[C@@H](NC(=O)[C@H](CC(=O)O)NC(=O)CNC(=O)[C@@H](NC(=O)[C@H](C)NC(=O)CNC(=O)[C@H](CCCCN)NC(=O)[C@H](CC(C)C)NC(=O)[C@H](CC(C)C)NC(=O)[C@H](CCCCN)NC(=O)CNC(=O)[C@@H](NC(=O)[C@@H](N)CC(C)C)C(C)C)C(C)C)C(C)C)CSSC[C@@H](C(=O)O)NC1=O,female C57BL/6 mouse,intravenous,10 mg/kg,single dose,C0,3190 ng/mL
CC[C@H](C)CCCCC(=O)N[C@@H](CCN)C(=O)N[C@H](C(=O)N[C@@H](CCN)C(=O)N[C@H]1CCNC(=O)[C@H]([C@@H](C)O)NC(=O)[C@H](CCN)NC(=O)[C@H](CCN)NC(=O)[C@H](CC(C)C)NC(=O)[C@@H](CC(C)C)NC(=O)[C@H](CCN)NC1=O)[C@@H](C)O,male Sprague-Dawley rat,subcutaneous,10 mg/kg,,Tmax,2.67 h
C[C@@H](O)[C@@H]1NC(=O)CNC(=O)[C@H](Cc2c[nH]cn2)NC(=O)[C@H](Cc2c[nH]c3ccccc23)NC(=O)[C@H](CC(N)=O)NC(=O)CNC(=O)C[C@@H](C(=O)N[C@@H](Cc2c[nH]c3ccccc23)C(=O)N[C@@H](Cc2ccccc2)C(=O)N[C@@H](Cc2ccccc2)C(=O)N[C@@H](CC(N)=O)C(=O)N[C@@H](Cc2ccc(O)cc2)C(=O)N[C@@H](Cc2ccc(O)cc2)C(=O)N[C@@H](Cc2c[nH]c3ccccc23)C(=O)O)NC(=O)[C@@H]2CCCN2C(=O)[C@H](CO)NC1=O,mouse,intravenous,3 mg/kg,,clearance,1.34 mL/min/kg
CC(C)[C@]12O[C@H]1[C@@H]1O[C@]13[C@]1(O[C@H]1C[C@H]1C4=C(CC[C@@]13C)C(=O)OC4)[C@@H]2O,SCID mouse,intravenous,0.6 mg/kg,,clearance,20.5 mL/min/kg
CC(=O)c1c(C)c2cnc(Nc3ccc(C4CCN(CCS(C)(=O)=O)CC4)cn3)nc2n(C2CCCC2)c1=O,male beagle dog,oral,6 mg/kg,multiple doses,Cmax,98.5 ng/mL
N=C(N)NCCC[C@H](NC(=O)[C@H](Cc1ccccc1)NC(=O)[C@H](CCC(N)=O)NC(=O)OCc1ccccc1)C(=O)c1nccs1,female C57BL/6 mouse,intravenous,5 mg/kg,,clearance,70.2 mL/min/kg
CC[C@H](C)[C@H](NC(=O)[C@H](Cc1ccccc1)NC(=O)[C@H](CCC(=O)O)NC(=O)[C@H](CCCCN)NC(=O)[C@H](C)NC(=O)[C@H](C)NC(=O)[C@H](CCC(N)=O)NC(=O)CNC(=O)[C@H](CCC(=O)O)NC(=O)[C@H](CC(C)C)NC(=O)[C@H](Cc1ccc(O)cc1)NC(=O)[C@H](CO)NC(=O)[C@H](CO)NC(=O)[C@@H](NC(=O)[C@H](CC(=O)O)NC(=O)[C@H](CO)NC(=O)[C@@H](NC(=O)[C@H](Cc1ccccc1)NC(=O)[C@@H](NC(=O)CNC(=O)[C@H](CCC(=O)O)NC(=O)[C@H](C)NC(=O)N(N)Cc1c[nH]cn1)[C@@H](C)O)[C@@H](C)O)C(C)C)C(=O)N[C@@H](C)C(=O)N[C@@H](Cc1c[nH]c2ccccc12)C(=O)N[C@@H](CC(C)C)C(=O)N[C@H](C(=O)N[C@@H](CCCNC(=N)N)C(=O)NCC(=O)N[C@@H](CCCNC(=N)N)C(=O)NCC(=O)O)C(C)C,male CD-1 mouse,intravenous,1 mg/kg,single dose,C0,37700 ng/mL
